Results as given in ChEMBL document CHEMBL1811775, “Brominated arginine-derived alkaloids from the red sea sponge Suberea mollis” (J Nat Prod, 2011).
Values after ≈ are worked out from the molar mass of the structure shown. Active and inactive are the calls of the source. The calls are words filed in the database; no cut-off is given here.

Experiments:
[1] = system: Staphylococcus aureus; experiment: Antibacterial activity against Staphylococcus aureus ATCC 6538P after 24 hrs by agar diffusion method; format: functional
Procedure, shortened: (§1)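 Agar cup diffusion against the listed ATCC strains. Each compound was dissolved at 1 mg/mL in DMF, and 100 μL was placed in each cup. Plates were incubated at 37 C for 24 h, and the inhibition zone diameters were measured in mm.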

[2] = system: Escherichia coli; experiment: Antibacterial activity against Escherichia coli ATCC 35218 after 24 hrs by agar diffusion method; format: functional; procedure, shortened: as §1
[3] = system: Candida albicans; experiment: Antifungal activity against Candida albicans ATCC 2091 after 24 hrs by agar diffusion method; format: functional; procedure, shortened: as §1
[4] = system: Klebsiella pneumoniae; experiment: Antibacterial activity against Klebsiella pneumoniae ATCC 10032 after 24 hrs by agar diffusion method; format: functional, organism-based; procedure, shortened: as §1
[5] = system: Pseudomonas aeruginosa; experiment: Antibacterial activity against Pseudomonas aeruginosa ATCC 9027 after 24 hrs by agar diffusion method; format: functional, organism-based; procedure, shortened: as §1
[6] = system: Klebsiella pneumoniae; experiment: Antibacterial activity against Klebsiella pneumoniae ATCC 10032 at 30 ug/disk after 24 hrs by agar diffusion method; format: functional; conditions: ATCC 10032, 24 h, read-out: IZ
Procedure, shortened: (§2)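 Reference drugs were tested in the same agar diffusion series at the stated loads: chloramphenicol 30 μg/disk, ciprofloxacin 5 μg/disk, erythromycin 15 μg/disk, and clotrimazole 10 mg/mL (100 μL). Plates were read at 37 C for 24 h, and inhibition zones were recorded in mm.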

[7] = system: Staphylococcus aureus; experiment: Antibacterial activity against Staphylococcus aureus ATCC 6538P at 30 ug/disk after 24 hrs by agar diffusion method; format: functional; conditions: read-out: IZ; procedure, shortened: as §2
[8] = system: Pseudomonas aeruginosa; experiment: Antibacterial activity against Pseudomonas aeruginosa ATCC 9027 at 30 ug/disk after 24 hrs by agar diffusion method; format: functional; conditions: ATCC 9027, 24 h, read-out: IZ
Procedure, shortened: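 Agar diffusion against P. aeruginosa ATCC 9027, using reference antibiotic disks at 30 μg/disk. Plates incubated at 37 C for 24 h, and the inhibition zone diameter read in mm.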

[9] = system: Pseudomonas aeruginosa; experiment: microbe, parasite or virus in culture; conditions: ATCC 9027, 24 h, read-out: IZ
[10] = system: Candida albicans; experiment: Antifungal activity against Candida albicans ATCC 2091 at 10 mg/mL after 24 hrs by agar diffusion method; format: functional; conditions: ATCC 2091, 24 h, read-out: IZ; procedure, shortened: as §2
[11] = system: HeLa; experiment: Cytotoxicity against human HeLa cells after 72 hrs by MTT assay; format: functional, cell-based
Procedure, shortened: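 HeLa cells were plated overnight at 37 C in 5% CO2. Samples were serially diluted 1:4 down the plate, with adriamycin and DMSO as controls. After 72 h, viability was read at 490 nm as MTS reduction to formazan. IC50 (μg/mL) was calculated from the dilution series.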

[12] = system: Staphylococcus aureus; experiment: Antibacterial activity against Staphylococcus aureus ATCC 6538P at 15 ug/disk after 24 hrs by agar diffusion method; format: functional; conditions: read-out: IZ; procedure, shortened: as §2
[13] = system: Radical scavenging activity; experiment: Antioxidant activity assessed as DPPH radical scavenging activity after 30 mins by TLC […] assay; format: functional
Procedure, shortened: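 TLC autographic DPPH assay. Samples at 1 mg/mL in MeOH were spotted at 6 μg each as 4 mm spots, with vitamin E as the positive control. The plate was sprayed with 0.2% (w/v) DPPH in MeOH, and scavenging spots were read 30 min after spraying.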

For COc1c(Br)cc(/C=C/C(=O)N[C@H](CCCNC(=N)N)C(=O)O)cc1Br, the Activity [1] was “inactive”, the Activity [2] was “inactive” and the Activity [3] was “inactive”. For the same compound, the Activity [4] was “inactive” and the Activity [5] was “inactive”.
In the case of COc1ccc(/C=C/C(=O)N[C@H](CCCNC(=N)N)C(=O)O)cc1Br, the Activity [1] is reported as “inactive”, the Activity [2] is reported as “inactive” and the Activity [3] is reported as “inactive”. The Activity [4] was “inactive” and the Activity [5] was “inactive”.
For COC1=C(Br)[C@H](O)[C@@]2(C=C1Br)CC(C(=O)NCCCCNC(=O)C1=NO[C@]3(C=C(Br)C(OC)=C(Br)[C@@H]3O)C1)=NO2 [AEROTHIONIN], the “inhibition zone (IZ)” value [1] was 5 mm and the Activity [3] was “inactive”.
O=C(N[C@H](CO)[C@H](O)c1ccc([N+](=O)[O-])cc1)C(Cl)Cl [CHLORAMPHENICOL] gave a zone of inhibition at 30 µg/disc [6] of 10 mm, a zone of inhibition at 30 µg/disc [7] of 9 mm and a zone of inhibition at 30 µg/disc [8] of 7 mm.
Work on O=C(O)c1cn(C2CC2)c2cc(N3CCNCC3)c(F)cc2c1=O [CIPROFLOXACIN] yielded a zone of inhibition at 5 µg/disc [9] of 8 mm.
Clc1ccccc1C(c1ccccc1)(c1ccccc1)n1ccnc1 [CLOTRIMAZOLE] showed a zone of inhibition at 10000 µg/mL [10] of 28 mm.
NC(=O)CC1(O)C=C(Cl)C(=O)C(Cl)=C1 [DICHLOROVERONGIAQUINOL] was tested, and the “inhibition zone (IZ)” value [2] was 15 mm, the Activity [3] was “inactive” and the IC50 [11] was 13 µg/mL (≈ 55.1 µM).
CC[C@H]1OC(=O)[C@H](C)[C@@H](O[C@H]2C[C@@](C)(OC)[C@@H](O)[C@H](C)O2)[C@H](C)[C@@H](O[C@@H]2O[C@H](C)C[C@H](N(C)C)[C@H]2O)[C@](C)(O)C[C@@H](C)C(=O)[C@H](C)[C@@H](O)[C@]1(C)O [ERYTHROMYCIN] gave a zone of inhibition at 15 µg/disc [12] of 8 mm.
In the case of COC1=C(Br)[C@H](O)[C@@]2(C=C1Br)CC(C(=O)NCCCCNC(=N)N)=NO2 [PUREALDIN L], the “inhibition zone (IZ)” value [1] is reported as 5 mm and the Activity [3] is reported as “inactive”.
For COc1ccc(O)c(CC(N)=O)c1Br [SUBEREAPHENOL], the “inhibition zone (IZ)” value [1] was 10 mm, the “inhibition zone (IZ)” value [2] was 18 mm and the “inhibition zone (IZ)” value [3] was 20 mm. For the same compound, the Activity [13] was “Active” and the IC50 [11] was 19 µg/mL (≈ 73.1 µM).
